Experimental data collected from several papers.
Compare with care: the assays were run in different laboratories.

For `NC(=O)c1ccncc1`, the IC50 was > 200 µM (DH82; PGE2 release, inhibitor, ELISA; 24 h, LPS-stimulated).
`COc1cc2c(cc1OC)-c1cc3ccc(OC)c(OCCN)c3c[n+]1CC2` has an IC50 of > 80 µM (PC-9; cell growth or viability, MTT; 72 h).
`COc1ccc(-c2cc(-c3ccccc3Cl)c3c(=O)n(C)c(=O)n(C)c3n2)cc1` has an IC50 of 14.1 µM (HCT-116; cell growth or viability, MTT; 48 h).
With `C=C(F)C(=O)N1CCN(c2nc(OC[C@@H]3CCCN3C)nc3c2CCN(c2cccc4cccc(Cl)c24)C3)C[C@@H]1CC#N` the IC50 was > 1 µM (AGS; cell growth or viability, ATP luminescence; 3D culture).
`CCCOc1nc(-c2cccc(O)c2)cc(-c2cc3cc(Cl)ccc3nc2N2CCOCC2)c1C#N` has an IC50 of 0.244 µM (NFS-60; cell growth or viability, MTT; 72 h).
For `C=CC(=O)N1CCN(c2nc(=O)n(-c3c(C)ccnc3C(C)C)c3nc(-c4c(O)cccc4F)c(F)cc23)[C@@H](C)C1`, the IC50 was > 10 µM (PC-9; cell growth or viability, ATP luminescence).
The IC50 of `Cc1nc2cccc(N)c2c(=O)n1C1CCC(=O)NC1=O` (stereo not shown) is reported as < 0.33 µM (NCI-H929; cell growth or viability, CCK-8; 96 h).
With `Nc1n[nH]c2nc(-c3cccc(O)c3)cc(-c3cc4cc(Cl)ccc4nc3N3CCOCC3)c12` the IC50 was 0.16 µM (NFS-60; cell growth or viability, MTT; 72 h).
With `CC1(C)CCC(CN2CCN(c3ccc(C(=O)NS(=O)(=O)c4ccc(NCC5CCOCC5)c([N+](=O)[O-])c4)c(Oc4cnc5[nH]ccc5c4)c3)CC2)=C(c2ccc(Cl)cc2)C1` the IC50 was 0.077 µM (DOHH-2; cell growth or viability, ATP luminescence; 48 h).
`Cc1c(C(=O)O)ccc2c3n(nc12)[C@@H]1[C@H](C3)N(CC2CC2)[C@@]2(C(=O)Nc3cc(Cl)ccc32)[C@H]1c1cccc(Cl)c1F` has an IC50 of > 50 µM (SK-OV-3; cell growth or viability, ATP luminescence).
For `CCOc1nc(-c2cccc(O)c2)cc(-c2cc3cc(Cl)ccc3nc2N2CCOCC2)c1C#N`, the IC50 was 0.113 µM (NFS-60; cell growth or viability, MTT; 72 h).
With `NCCC(=O)NCc1ccccc1` the IC50 was 158 µM (DH82; NO release, inhibitor, Griess; 24 h, LPS-stimulated).
With `COc1ccc(-c2cc(-c3cc(OC)ccc3OC)c3c(=O)[nH]c(=O)[nH]c3n2)cc1` the IC50 was 11.8 µM (HCT-116; cell growth or viability, MTT; 48 h).
`COCCC(=O)NCc1ccccc1` has an IC50 of 171 µM (DH82; NO release, inhibitor, Griess; 24 h, LPS-stimulated).
With `COc1cc2c3c(n(CCCNCCO)c(=O)c2cc1OC)-c1nc2c(cc1C3=O)OCO2` the IC50 was 0.132 µM (Raji; cell growth or viability, MTS; 72 h).
`O=C(CCNNC(=O)c1ccncc1)NCc1ccccc1` has an IC50 of > 200 µM (DH82; PGE2 release, inhibitor, ELISA; 24 h, LPS-stimulated).
`Nc1n[nH]c2nc(-c3cccc(O)c3)cc(-c3cc4ccccc4nc3N3CCOCC3)c12` gave an IC50 of 0.0641 µM (NFS-60; cell growth or viability, MTT; 72 h).
With `CCNCCCn1c2c(c3cc(OC)c(OC)cc3c1=O)C(=O)c1cc3c(nc1-2)OCO3` the IC50 was 0.125 µM (Raji; cell growth or viability, MTS; 72 h).
`O=C(CCO)NCc1ccccc1` gave an IC50 of 57.5 µM (DH82; NO release, inhibitor, Griess; 24 h, LPS-stimulated).
